# Measured values from publication PMC4832564 (Amyloid : the international journal of experimental and …, 2015).
# Where two headings read alike, the source gives them in different places. Where no end group is shown, it is not given here.
# Experiments:
# [1] = molecular target: Synthetic amyloid fibrils of the recombinant λ6 variable domain from patient Wil (rVλ6Wil) (human); assay: co-sedimentation
# [2] = molecular target: Synthetic amyloid fibrils of human islet amyloid polypeptide (IAPP) (human) (UniProt P10997); assay: co-sedimentation
# Synthetic amyloid fibrils of human islet amyloid polypeptide (IAPP) (human), sequence (P10997 34-70): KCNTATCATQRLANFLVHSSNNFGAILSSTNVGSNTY
# [3] = tested on: heparin and synthetic amyloid fibrils; conditions: cited from earlier work
# [4] = mouse, in vivo, iv
# systemic AA amyloid = type: in vivo, mouse; conditions: mice with systemic visceral AA amyloidosis, 2 h post-injection iv; triplicate
# [5] = tested on: synthetic rVλ6Wil fibrils; type: binding, human; conditions: for % bound relative to no inhibitor: 50 μg rVλ6Wil fibrils, mean of duplicate experiments
# In short: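 ¹²⁵I-p5 or ¹²⁵I-RAGE VC1 (chloramine T iodination) pre-incubated 30 min RT with AGE-BSA, BSA, enoxaparin or E. coli-expressed human S100B (100, 4 or 1 μM). 50 μg fibrils from E. coli-made rVλ6Wil then added in PBS/0.05% tween 20 (S100B: TBS with 1 mM CaCl₂) and rotated 1 h RT. Spun twice at 16 000 × g, 10 min each. Pellet and supernatant gamma-counted; % bound relative to no inhibitor; mean of duplicate experiments.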
# [6] = molecular target: Synthetic amyloid fibrils of the recombinant λ6 variable domain from patient Wil (rVλ6Wil) (human); assay: co-sedimentation; remark: listed apart in the source
# [7] = molecular target: Synthetic amyloid fibrils of Aβ(1–40); assay: co-sedimentation
molecule,measurement,setting,value
Recombinant human RAGE VC1 (soluble recombinant variable and constant-1 domains of RAGE) (domain or fragment),"% bound relative to no inhibitor (no inhibitor, PBS)",[1],100%
same,"% bound relative to no inhibitor (no inhibitor, TBS with 1 mM CaCl2)",[1],102%
same,"% bound relative to no inhibitor, with 4 μM enoxaparin",[1],102%
same,"% bound relative to no inhibitor, with 100 μM enoxaparin",[1],94%
same,% reduction of ^125I-p5R binding to IAPP fibrils,[2],70%
same,% reduction of ^125I-p5 binding to IAPP fibrils,[2],90%
GGGYSRAQRAQARQARQAQRAQRAQARQARQ [p5R],affinity relative to p5,[3],higher affinity for both heparin and synthetic amyloid fibrils
99mTc-p5: peptide p5 radiolabeled with 99mTc (CGGYSKAQKAQAKQAKQAQKAQKAQAKQAKQ; also: 99mTc radiolabel),"T:M ratio, Heart",[4],2.75
same,"T:M ratio, L. Kidney",[4],659.97
same,"T:M ratio, Liver",[4],12.44
same,"T:M ratio, Low. Intestine",[4],14.55
same,"T:M ratio, Muscle",[4],1.00
same,"T:M ratio, Pancreas",[4],3.92
same,"T:M ratio, R. Kidney",[4],711.82
same,"T:M ratio, Spleen",[4],4.65
same,"T:M ratio, Stomach",[4],9.62
same,"T:M ratio, Up. Intestine",[4],8.88
same,distribution of radiotracer by SPECT/CT in AA mice,systemic AA amyloid,coincident retention of both radiotracers in the amyloid-laden liver and spleen
125I-p5: peptide p5 radioiodinated with 125I (CGGYSKAQKAQAKQAKQAQKAQKAQAKQAKQ; also: 125I radiolabel),% bound relative to no inhibitor,[5]; PBS,100.0%
same,% bound relative to no inhibitor,[5]; TBS with 1 mM CaCl2,76.5%
CGGYSKAQKAQAKQAKQAQKAQKAQAKQAKQ [p5],decrease in binding to fibrils on addition of BSA,"[5]; 125I-labelled, BSA added (100 μM in Table 1)",~ 30%
same,decrease in binding with the synthetic amyloid fibrils,"[5]; 125I-labelled, Enoxaparin 100 μM",13%
same,decrease in binding to fibrils on addition of S100B,"[5]; 125I-labelled, human recombinant S100B, in the presence of 1 mM CaCl2",20%
same,reduction of reactivity with rVλ6Wil fibrils,"[5]; 125I-labelled, pre-incubation with AGE-BSA at 100 μM",~ 90%
CGGYSKAQKAQAKQAKQAQKAQKAQAKQAKQ (not fully specified; also: 99mTc-labeled in imaging studies) [Peptide p5],"% bound relative to no inhibitor (no inhibitor, PBS)",[6],100%
same,"% bound relative to no inhibitor (no inhibitor, TBS with 1 mM CaCl2)",[6],76.5%
same,"% bound relative to no inhibitor, with 4 μM enoxaparin",[6],97.6%
same,"% bound relative to no inhibitor, with 100 μM enoxaparin",[6],87.4%
same,% bound to the fibril pellet,[6],> 50%
same,% bound to the fibril pellet,[7],> 50%
"GGGYSRAQRAQARQARQAQRAQRAQARQARQ (also: radioiodinated (125I, chloramine T)) [Peptide p5R]",% bound to the fibril pellet,[6],> 50%
same,% bound to the fibril pellet,[7],> 50%
